From ChEMBL document CHEMBL2021903, “3-Deoxy-3,4-dehydro analogs of XM462. Preparation and activity on sphingolipid metabolism and cell fate” (Bioorg Med Chem, 2012)
Calls of active or inactive are those of the source. The calls are words filed in the database; no cut-off is given here.

Columns and labels:
HCT-116 = assay: Induction of apoptosis in human HCT116 cells at 30 uM after 14 hrs by Annexin V-propidium iodide staining based flow cytometry; format: functional, cell-based
In short: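 HCT116 (clone 40–16) in low-glucose DMEM with 10% FBS and 1% penicillin–streptomycin, seeded 2.5×10⁵ cells/mL. After 24 h, medium replaced with compound-containing medium; ethanol vehicle to controls. After incubation, cells PBS-washed, trypsinized, stained with Annexin V and propidium iodide, analysed by flow cytometry. Mean ± SD, 3 experiments in triplicate.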

[1] = molecular target: T1, Acid ceramidase (Homo sapiens) (UniProt Q13510); assay: Inhibition of aCDase using RBM14C16 as substrate at 16 uM after 1 hr by HPLC-FD analysis
T1 sequence (whole entry): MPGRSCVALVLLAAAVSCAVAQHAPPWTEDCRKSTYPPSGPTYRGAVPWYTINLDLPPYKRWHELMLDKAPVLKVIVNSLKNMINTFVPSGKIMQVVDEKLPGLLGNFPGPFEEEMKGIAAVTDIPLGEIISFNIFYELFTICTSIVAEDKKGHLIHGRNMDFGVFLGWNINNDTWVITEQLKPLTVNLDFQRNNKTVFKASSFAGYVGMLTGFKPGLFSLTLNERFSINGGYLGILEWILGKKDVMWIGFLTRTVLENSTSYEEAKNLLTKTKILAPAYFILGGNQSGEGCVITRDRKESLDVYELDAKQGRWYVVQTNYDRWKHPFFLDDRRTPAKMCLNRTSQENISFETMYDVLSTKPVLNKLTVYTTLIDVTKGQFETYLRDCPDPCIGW

[2] = molecular target: T1, Acid ceramidase (Homo sapiens); assay: Inhibition of aCDase in Moh.pAS AcCer10X cells using RBM14C16 as substrate at 16 uM after 1 hr by HPLC-FD analysis; format: cell-based

| inhibition [1] [%] | inhibition [2] [%] | Structure (SMILES) | Activity (HCT-116) |
| --- | --- | --- | --- |
|  |  | CCCCCCCCCCCCC/C=C/[C@@H](O)[C@H](CO)NC(=O)CCCCCCC | Active |
| 50 | 50 | CCCCCCCCCCCCC/C=C/[C@@H](O)[C@H](CO)NC(=O)C(C)(C)C |  |
| 50 | 50 | CCCCCCCCCCCCCCC[C@@H](O)[C@H](CO)NC(=O)C(C)(C)C |  |
